In ChEMBL document CHEMBL2380289, “Ligand based approach to L-type calcium channel by imidazo[2,1-b]thiazole-1,4-dihydropyridines: from heart activity to brain affinity” (J Med Chem, 2013):

Legend:
[1] = Displacement of [3H]-PN200-110 from L-type calcium channel dihydropyridine binding site in Wistar rat cortex homogenate after 60 mins by liquid scintillation spectometric analysis; type: tissue-based
In short: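 Competition binding on rat cortex homogenate with (+)-[5-methyl-3H]PN200-110. Compounds are dissolved in DMSO as 10⁻² M stocks and diluted in buffer. Six displacer concentrations are tested, each in triplicate. IC50 is obtained by −log probit analysis and Ki by the Prusoff method. Values are mean ± SEM of 3−5 separate experiments done in triplicate.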

[2] = species on record: Rattus norvegicus; test: Displacement of [3H]-PN200-110 from L-type calcium channel dihydropyridine binding site in Wistar rat cortex homogenate at 100 uM after 60 mins by liquid scintillation spectometric analysis relative to control; type: tissue-based
In short: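 Binding on rat cortex homogenate using (+)-[5-methyl-3H]PN200-110. The read-out is percent of maximal radioligand displacement at 100 μM test compound. Compounds are made up as 10⁻² M DMSO stocks and diluted in buffer. Values are from 3−5 separate experiments done in triplicate.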

[3] = Displacement of [3H]-PN200-110 from voltage-gated calcium channel subunit alpha Cav1.2a (unknown origin) expressed in HEK293 cells after 90 mins by liquid scintillation counting analysis; type: cell-based, Homo sapiens
In short: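 Intact HEK-293 cells stably transfected with a rabbit Cav1.2a (α1c-a) plasmid are used. They are incubated with 0.5 nM (+)-[5-methyl-3H]PN200-110 plus competitor at 0.001−100 μM, from 10⁻² M DMSO stocks diluted in buffer. IC50 values are given as mean ± SEM.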

[4] = Displacement of [3H]-PN200-110 from L-type calcium channel in Hartley guinea pig ventricular membrane […] after 90 mins; parameters: species or system Cavia porcellus
[5] = species on record: Cavia porcellus; test: Displacement of [3H]-PN200-110 from L-type calcium channel in Hartley guinea pig ventricular membrane […] after 90 mins relative to control
[6] = Displacement of [3H]-PN200-110 from L-type calcium channel in Hartley guinea pig atrial membrane after 90 mins; type: cell membranes, Cavia porcellus, Cardiac atrium
In short: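 Guinea pig atrial membranes are labelled at the 1,4-DHP site with (+)-[5-methyl-3H]PN200-110 at 0.5 nM. Competitor is added over 0.001−100 μM from 10⁻² M DMSO stocks diluted in buffer. Results are given as IC50 and Ki, mean ± SEM. Student's t-test is applied with P<0.001.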

[7] = species on record: Cavia porcellus; test: Displacement of [3H]-PN200-110 from L-type calcium channel in Hartley guinea pig atrial membrane at 100 uM after 90 mins relative to control; type: cell membranes; conditions: Cardiac atrium
[8] = system: Aorta; test: Relaxant activity in potassium depolarized guinea pig aortic strips assessed as inhibition of calcium-induced contraction at 10^-6 M relative to control; type: functional, Cavia porcellus; parameters: scale not given: the % may be the effect or the level left
In short: (§1)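 Guinea pig aortic strips and ileum longitudinal smooth muscle were depolarized with 80 mM K⁺. Calcium-induced contraction was measured with cumulative compound addition, and inhibition was expressed as percent change from control (n = 6−7). Differences from control at each concentration were tested by Student's t-test, P < 0.05, and data are mean SEM.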

[9] = system: Ileum; test: Relaxant activity in potassium depolarized guinea pig ileum longitudinal smooth muscle assessed as inhibition of calcium-induced contraction at 5x10'-9 M relative to control; type: functional, Cavia porcellus; parameters: scale not given: the % may be the effect or the level left; in short: as §1
[10] = Negative chronotropic activity in guinea pig right atrium assessed as decrease in atrial rate; type: functional, tissue-based; conditions: Cavia porcellus, Cardiac atrium
In short: (§2)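 Isolated guinea pig atria are used, with left atria driven at 1 Hz. Compounds are added cumulatively. EC50 is derived from log concentration−response curves by Litchfield–Wilcoxon probit analysis, n = 6−7. EC50 is not calculated when the maximal effect is below 50%.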

[11] = Negative chronotropic activity in guinea pig right atrium assessed as decrease in atrial rate at 10^-7 M relative to control; type: functional, Cavia porcellus, Cardiac atrium; parameters: scale not given: the % may be the effect or the level left
In short: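 Spontaneously beating isolated guinea pig right atrium. Compounds added cumulatively. The decrease in atrial rate is expressed as percent change from control. At each concentration, the difference from control was tested by Student's t-test, with significance at P<0.05. Data are given as mean SEM.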

[12] = Negative inotropic activity in guinea pig left atrium assessed as decrease in developed tension at 10^-5 M relative to control; type: functional, Cavia porcellus, Cardiac atrium; parameters: scale not given: the % may be the effect or the level left
[13] = Negative inotropic activity in guinea pig left atrium assessed as decrease in developed tension; type: functional, tissue-based; conditions: Cavia porcellus, Cardiac atrium; in short: as §2
[14] = system: HEK293; test: Displacement of [3H]-PN200-110 from voltage-gated calcium channel subunit alpha Cav1.2a (unknown origin) expressed in HEK293 cells at 100 uM after 90 mins by liquid scintillation counting analysis relative to control; type: cell-based; conditions: Homo sapiens
[15] = system: Ileum; test: Relaxant activity in potassium depolarized guinea pig ileum longitudinal smooth muscle assessed as inhibition of calcium-induced contraction; type: functional, tissue-based; conditions: Cavia porcellus
In short: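 K⁺-depolarized (80 mM) guinea pig ileum longitudinal smooth muscle is used. Calcium-induced contraction is measured with cumulative compound addition.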

[16] = system: Ileum; test: Relaxant activity in potassium depolarized guinea pig ileum longitudinal smooth muscle assessed as inhibition of calcium-induced contraction at 5x10'-7 M relative to control; type: functional, Cavia porcellus; parameters: scale not given: the % may be the effect or the level left
[17] = system: Aorta; test: Relaxant activity in potassium depolarized guinea pig aortic strips assessed as inhibition of calcium-induced contraction at 10^-5 M relative to control; type: functional, Cavia porcellus; parameters: scale not given: the % may be the effect or the level left
[18] = Negative chronotropic activity in guinea pig right atrium assessed as decrease in atrial rate at 5x10'-6 M relative to control; type: functional, Cavia porcellus, Cardiac atrium; parameters: scale not given: the % may be the effect or the level left
[19] = Negative inotropic activity in guinea pig left atrium assessed as decrease in developed tension at 10^-4 M relative to control; type: functional, Cavia porcellus, Cardiac atrium; parameters: scale not given: the % may be the effect or the level left
[20] = system: Ileum; test: Relaxant activity in potassium depolarized guinea pig ileum longitudinal smooth muscle assessed as inhibition of calcium-induced contraction at 10^-5 M relative to control; type: functional, Cavia porcellus; parameters: scale not given: the % may be the effect or the level left
In short: (§3)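 Guinea pig aortic strips and ileum longitudinal smooth muscle are depolarized with 80 mM K⁺. The read-out is percent inhibition of calcium-induced contraction. Aorta is tested at 10⁻⁴ M and ileum at 10⁻⁵ M.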

[21] = system: Aorta; test: Relaxant activity in potassium depolarized guinea pig aortic strips assessed as inhibition of calcium-induced contraction at 10^-4 M relative to control; type: functional, Cavia porcellus; parameters: scale not given: the % may be the effect or the level left; in short: as §3
[22] = Negative inotropic activity in guinea pig right atrium assessed as decrease in developed tension at 10^-5 M relative to control; type: functional, Cavia porcellus, Cardiac atrium; parameters: scale not given: the % may be the effect or the level left
In short: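 The read-out is decrease in developed tension of spontaneously beating isolated guinea pig right atrium at 10⁻⁵ M. It is expressed as percent change from control, n = 7−8.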

[23] = Negative inotropic activity in guinea pig right atrium assessed as decrease in developed tension; type: functional, tissue-based; conditions: Cavia porcellus, Cardiac atrium
[24] = Negative chronotropic activity in guinea pig right atrium assessed as decrease in atrial rate at 10^-4 M relative to control; type: functional, Cavia porcellus, Cardiac atrium; parameters: scale not given: the % may be the effect or the level left
In short: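 The read-out is decrease in rate of spontaneously beating isolated guinea pig right atrium at 10⁻⁴ M. It is expressed as percent change from control, n = 7−8.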

## COC(=O)C1=C(C)NC(C)=C(C(=O)OC)C1c1ccccc1[N+](=O)[O-] [NIFEDIPINE]
[1]
  IC50: 6.1 nM
  Ki: 1.9 nM
[2]
  %max: 92%
[3]
  IC50: 86 nM
  Ki: 32 nM
[4]
  IC50: 5.7 nM
  Ki: 2 nM
[5]
  %max: 80%
[6]
  IC50: 5.1 nM
  Ki: 1.5 nM
[7]
  %max: 72%
[8]
  Activity: 82%
[9]
  Activity: 70%
[10]
  EC50: 39 nM
[11]
  Activity: 85%
[12]
  Activity: 97%
[13]
  EC50: 260 nM
[14]
  %max: 75%

## COC(=O)C1=C(C)NC(C)=C(C(=O)OC)C1c1c(-c2cccs2)nc2sccn12
[3]
  IC50: 2150 nM
  Ki: 710 nM
[5]
  %max: < 50%
[7]
  %max: < 50%
[15]
  IC50: 110 nM
[16]
  Activity: 91%
[17]
  Activity: 23%
[10]
  EC50: 1300 nM
[18]
  Activity: 85%
[19]
  Activity: 46%
[14]
  %max: 50%

## COC(=O)C1=C(C)NC(C)=C(C(=O)OC)C1c1c(-c2c(Cl)csc2Cl)nc2sc(C)cn12
[15]
  IC50: 3230 nM
[20]
  Activity: 87%
[21]
  Activity: 31%
[22]
  Activity: 82%
[23]
  EC50: 730 nM
[24]
  Activity: 22%
[12]
  Activity: 60%
[13]
  EC50: 310 nM
